Assay results published in paper PMC6215875 (Cancer Science, 2018).
Where two headings read alike, the source gives them in different places.

Key:
[1] = target: KIT mutants (Homo sapiens, UniProt P10721, D816V); details: COS-1, D816V in exon 17; cited from earlier work
[2] = system: GIST48 cells; test: Cell cycle analysis, GIST48; type: cell-based; details: GIST48, 1 μmol/L
Outline: (§1)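 Test compound added at the doses stated, and cells harvested over a time course. Cells washed twice in PBS, fixed overnight in cold 70% ethanol, and pelleted at 5000 g for 5 min. Pellets incubated with 0.2 mg/mL RNase A for 1 h, then stained with 20 μg/mL propidium iodide at room temperature. DNA content read by flow cytometry. Mean ± SE of triplicate experiments.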

[3] = system: KIT mutants; type: cell-based; details: 1 μmol/L; for suppression of KIT activation (phosphorylation): COS-1, 4 double mutations (∆557-558 with V654A, T670I, D820G or N822K); for suppression of KIT phosphorylation: COS-1, single mutations in exons 13, 14, and 17, 30 minutes
[4] = system: advanced GIST; details: cited from earlier work; for median PFS: advanced GIST patients
[5] = system: GIST-T1 cells; test: Cell proliferation assay, GIST-T1; type: cell-based; details: imatinib-sensitive GIST-T1, Figure S2A
Outline: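 GIST-T1 cells were grown in RPMI-1640 with 10% FBS at 37°C, 5% CO₂. 4 × 10⁴ cells were exposed to a range of test compound doses for 120 h. They were then stained with methylene blue for 1 h, and absorbance was read at […].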

[6] = system: GIST430 xenograft; test: GIST430 xenograft in NOD-SCID mice; type: in vivo; details: for KIT and KIT phosphorylation in tumors compared with controls: GIST430 xenograft tumors after treatment, Figure 6B
Outline: (§2)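 Male NOD-SCID mice (6–8 weeks, SPF) received GIST430 cells (2 × 10⁷/mouse) s.c. At 50–100 mm³, vehicle or test compound in 20% (2-hydroxypropyl)-β-cyclodextrin was given orally on days 1–5 weekly for 2 weeks. Controls n=5, treated groups n=6. Tumor volume (length × width² × π/6) and body weight were recorded three times weekly up to 16 days. Comparison: Wilcoxon rank sum.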

[7] = Body weight and survival of GIST430 xenograft mice; type: in vivo; details: regorafenib 30 mg/kg; for body weight (mean ± SE): oral, 2 weeks, BPR1J373 50 mg/kg, sunitinib 40 mg/kg
Outline: as §2

[8] = system: GIST430 cells; test: Cell cycle analysis, GIST430; type: cell-based; details: BPR1J373 at 10 nmol/L, 100 nmol/L, and 1 μmol/L
Outline: as §1

Sequence of KIT mutants (Homo sapiens, UniProt P10721, D816V) (P10721 26-976 D816V): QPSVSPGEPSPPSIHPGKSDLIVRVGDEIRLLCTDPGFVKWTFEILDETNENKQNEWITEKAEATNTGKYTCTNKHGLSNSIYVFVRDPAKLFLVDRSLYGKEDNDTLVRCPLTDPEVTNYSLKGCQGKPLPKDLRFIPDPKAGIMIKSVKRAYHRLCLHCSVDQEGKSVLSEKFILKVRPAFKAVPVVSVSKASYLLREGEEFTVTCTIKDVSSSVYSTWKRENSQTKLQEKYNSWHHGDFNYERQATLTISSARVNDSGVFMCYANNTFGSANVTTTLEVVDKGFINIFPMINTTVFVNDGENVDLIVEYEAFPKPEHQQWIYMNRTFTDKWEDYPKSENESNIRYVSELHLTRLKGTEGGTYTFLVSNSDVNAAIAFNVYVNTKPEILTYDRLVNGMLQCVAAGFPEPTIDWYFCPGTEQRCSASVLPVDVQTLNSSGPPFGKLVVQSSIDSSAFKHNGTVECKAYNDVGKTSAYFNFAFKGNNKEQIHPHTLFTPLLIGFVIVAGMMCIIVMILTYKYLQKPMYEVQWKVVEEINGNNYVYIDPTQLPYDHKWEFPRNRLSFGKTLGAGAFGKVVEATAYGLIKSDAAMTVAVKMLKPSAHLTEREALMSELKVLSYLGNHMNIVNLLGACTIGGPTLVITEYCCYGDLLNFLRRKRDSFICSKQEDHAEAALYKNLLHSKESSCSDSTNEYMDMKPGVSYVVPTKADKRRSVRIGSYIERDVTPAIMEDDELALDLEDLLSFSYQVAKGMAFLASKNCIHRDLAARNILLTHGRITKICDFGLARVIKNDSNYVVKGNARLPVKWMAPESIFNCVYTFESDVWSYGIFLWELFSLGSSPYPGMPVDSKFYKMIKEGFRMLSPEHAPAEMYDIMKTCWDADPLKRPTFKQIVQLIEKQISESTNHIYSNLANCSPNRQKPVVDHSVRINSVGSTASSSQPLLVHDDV

Structure (SMILES): Cc1ccc(NC(=O)c2ccc(CN3CCN(C)CC3)cc2)cc1Nc1nccc(-c2cccnc2)n1 [Imatinib]
- suppression of KIT phosphorylation [1]: resistant
- cell cycle change [2]: Neither 1 μmol/L imatinib nor nilotinib induced S or G2/M arrest
- suppression of KIT activation (phosphorylation) [3]: variable effects
- suppression of KIT phosphorylation [3]: differentially suppressed
- disease control rate ([4]; advanced GIST, initial phase II study): 81.6%

Structure (SMILES): Cc1cn(-c2cc(NC(=O)c3ccc(C)c(Nc4nccc(-c5cccnc5)n4)c3)cc(C(F)(F)F)c2)cn1 [Nilotinib]
- suppression of KIT phosphorylation [1]: resistant
- antiproliferative effect [5]: best antiproliferative effects
- cell cycle change [2]: Neither 1 μmol/L imatinib nor nilotinib induced S or G2/M arrest
- suppression of KIT activation (phosphorylation) [3]: variable effects
- suppression of KIT phosphorylation [3]: differentially suppressed

Structure (SMILES): CCN(CC)CCNC(=O)c1c(C)[nH]c(/C=C2\C(=O)Nc3ccc(F)cc32)c1C [Sunitinib]
- KIT and KIT phosphorylation in tumors compared with controls [6]: decreased expression levels of KIT and KIT phosphorylation
- antitumor effect vs control, P (Wilcoxon rank sum test) ([6]; oral, day 1 to day 5 per week for 2 weeks, BPR1J373 50 mg/kg, sunitinib 40 mg/kg): 0.03
- suppression of KIT phosphorylation [1]: resistant
- antiproliferative effect [5]: best antiproliferative effects
- body weight (mean ± SE) [7]: 29.1 ± 1.04 g
- suppression of KIT activation (phosphorylation) [3]: variable effects
- suppression of KIT phosphorylation [3]: differentially suppressed
- median PFS ([4]; second-line treatment): 6.8 months

Structure (SMILES): CNC(=O)c1cc(Oc2ccc(NC(=O)Nc3ccc(Cl)c(C(F)(F)F)c3)c(F)c2)ccn1 [Regorafenib]
- KIT and KIT phosphorylation in tumors compared with controls [6]: decreased expression levels of KIT and KIT phosphorylation
- cell cycle change [2]: only a mild increase in subG1 and a mild decrease in S and G2/M proportions
- body weight (mean ± SE) [7]: 28.82 ± 0.52 g
- mice that died before completion of the experiment ([7]; 6 mice, died at day 14): 1
- suppression of KIT activation (phosphorylation) [3]: variable effects
- suppression of KIT phosphorylation [3]: differentially suppressed
- median PFS ([4]; third-line treatment, phase III): 4.8 months
- cell cycle change [8]: did not induce significant cell cycle changes
